Measurements: ChEMBL document CHEMBL4689842, “EUbOPEN Chemogenomics Library wave 1” (2021)
Values joined by “and” are separate entries in the source; they are usually repeats but may differ in a detail not shown here. Equal entries are not always repeated.

Tested on: U2OS
Assay: Multiplex assay against U2OS
Type: toxicity, cell-based
Conditions: human
Method in brief: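 On a CQ1 microscope at 37°C and 5% CO2, live cells were imaged after compound addition. They had been stained at seeding with Hoechst33342, BioTracker Green Microtubule Cytoskeleton Dye, MitoTracker Red and Annexin V Alexa Fluor 680. CellPathfinder machine-learning gating assigned cells to Hoechst high-intensity objects or normal cells, normal cells to healthy, pyknosed or fragmented nuclei, and pyknosed cells to mitotic or apoptotic. Tubulin, mitochondrial-mass and membrane-permeability phenotypes are per cents of healthy-nucleus cells.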

[1] = 12 h, 1 µM, compound concentration 1 uM, replicate 1
[2] = 12 h, 1 µM, compound concentration 1 uM, replicate 2
[3] = 12 h, 10 µM, compound concentration 10 uM, replicate 1
[4] = 12 h, 10 µM, compound concentration 10 uM, replicate 2
[5] = 24 h, 1 µM, compound concentration 1 uM, replicate 1
[6] = 24 h, 1 µM, compound concentration 1 uM, replicate 2
[7] = 24 h, 10 µM, compound concentration 10 uM, replicate 1
[8] = 24 h, 10 µM, compound concentration 10 uM, replicate 2
[9] = 48 h, 1 µM, compound concentration 1 uM, replicate 1
[10] = 48 h, 1 µM, compound concentration 1 uM, replicate 2
[11] = 48 h, 10 µM, compound concentration 10 uM, replicate 1
[12] = 48 h, 10 µM, compound concentration 10 uM, replicate 2

## Cc1cc(C)c(S(=O)(=O)N(Cc2ccc(-c3cccc(S(C)(=O)=O)c3)cc2)Cc2ccc(C(F)(F)F)o2)c(C)c1
[1]
  Population Apoptotic (%): 50%
  Population Fragmented Nuclei (%): 9%
  Population Healthy Nuclei (%): 84%
  Population Hoechst High Intensity Objects (%): 7%
  Population Membrane Permeable-Phenotype (%): 4%
  Population Mitochondria Different-Phenotype (%): 18%
  Population Mitotic Cells (%): 50%
  Population Normal (%): 92%
  Population Pyknosed Nuclei (%): 6%
  Population Tubulin-Different-Phenotype (%): 12%
  Total Cell Count: 77
[2]
  Population Apoptotic (%): 66%
  Population Fragmented Nuclei (%): 15%
  Population Healthy Nuclei (%): 80%
  Population Hoechst High Intensity Objects (%): 6%
  Population Membrane Permeable-Phenotype (%): 3%
  Population Mitochondria Different-Phenotype (%): 21%
  Population Mitotic Cells (%): 33%
  Population Normal (%): 93%
  Population Pyknosed Nuclei (%): 3%
  Population Tubulin-Different-Phenotype (%): 27%
  Total Cell Count: 72
[3]
  Population Apoptotic (%): 31%
  Population Fragmented Nuclei (%): 8%
  Population Healthy Nuclei (%): 81%
  Population Hoechst High Intensity Objects (%): 5%
  Population Membrane Permeable-Phenotype (%): 58%
  Population Mitochondria Different-Phenotype (%): 27%
  Population Mitotic Cells (%): 68%
  Population Normal (%): 94%
  Population Pyknosed Nuclei (%): 10%
  Population Tubulin-Different-Phenotype (%): 85%
  Total Cell Count: 104
[4]
  Population Apoptotic (%): 0%
  Population Fragmented Nuclei (%): 14%
  Population Healthy Nuclei (%): 77%
  Population Hoechst High Intensity Objects (%): 22%
  Population Membrane Permeable-Phenotype (%): 3%
  Population Mitochondria Different-Phenotype (%): 3%
  Population Mitotic Cells (%): 100%
  Population Normal (%): 77%
  Population Pyknosed Nuclei (%): 8%
  Population Tubulin-Different-Phenotype (%): 11%
  Total Cell Count: 81
[5]
  Population Apoptotic (%): 40%
  Population Fragmented Nuclei (%): 10%
  Population Healthy Nuclei (%): 82%
  Population Hoechst High Intensity Objects (%): 3%
  Population Membrane Permeable-Phenotype (%): 3%
  Population Mitochondria Different-Phenotype (%): 13%
  Population Mitotic Cells (%): 60%
  Population Normal (%): 96%
  Population Pyknosed Nuclei (%): 7%
  Population Tubulin-Different-Phenotype (%): 9%
  Total Cell Count: 89
[6]
  Population Apoptotic (%): 0%
  Population Fragmented Nuclei (%): 14%
  Population Healthy Nuclei (%): 80%
  Population Hoechst High Intensity Objects (%): 1%
  Population Membrane Permeable-Phenotype (%): 5%
  Population Mitochondria Different-Phenotype (%): 18%
  Population Mitotic Cells (%): 100%
  Population Normal (%): 98%
  Population Pyknosed Nuclei (%): 5%
  Population Tubulin-Different-Phenotype (%): 32%
  Total Cell Count: 86
[7]
  Population Apoptotic (%): 41%
  Population Fragmented Nuclei (%): 11%
  Population Healthy Nuclei (%): 71%
  Population Hoechst High Intensity Objects (%): 6%
  Population Membrane Permeable-Phenotype (%): 47%
  Population Mitochondria Different-Phenotype (%): 32%
  Population Mitotic Cells (%): 58%
  Population Normal (%): 93%
  Population Pyknosed Nuclei (%): 17%
  Population Tubulin-Different-Phenotype (%): 87%
  Total Cell Count: 133
[8]
  Population Apoptotic (%): 14%
  Population Fragmented Nuclei (%): 15%
  Population Hoechst High Intensity Objects (%): 10%
  Population Membrane Permeable-Phenotype (%): 5%
  Population Mitochondria Different-Phenotype (%): 10%
  Population Mitotic Cells (%): 85%
  Population Normal (%): 89%
  Population Pyknosed Nuclei (%): 13%
  Population Tubulin-Different-Phenotype (%): 15%
  Total Cell Count: 109
[9]
  Population Apoptotic (%): 64%
  Population Fragmented Nuclei (%): 6%
  Population Healthy Nuclei (%): 83%
  Population Hoechst High Intensity Objects (%): 3%
  Population Membrane Permeable-Phenotype (%): 1%
  Population Mitochondria Different-Phenotype (%): 7%
  Population Mitotic Cells (%): 35%
  Population Normal (%): 96%
  Population Pyknosed Nuclei (%): 9%
  Population Tubulin-Different-Phenotype (%): 4%
  Total Cell Count: 116
[10]
  Population Apoptotic (%): 50%
  Population Fragmented Nuclei (%): 9%
  Population Healthy Nuclei (%): 84%
  Population Hoechst High Intensity Objects (%): 2%
  Population Membrane Permeable-Phenotype (%): 6%
  Population Mitochondria Different-Phenotype (%): 25%
  Population Mitotic Cells (%): 50%
  Population Normal (%): 97%
  Population Pyknosed Nuclei (%): 5%
  Population Tubulin-Different-Phenotype (%): 34%
  Total Cell Count: 123
[11]
  Population Apoptotic (%): 55%
  Population Fragmented Nuclei (%): 9%
  Population Healthy Nuclei (%): 72%
  Population Hoechst High Intensity Objects (%): 3%
  Population Membrane Permeable-Phenotype (%): 24%
  Population Mitochondria Different-Phenotype (%): 24%
  Population Mitotic Cells (%): 45%
  Population Normal (%): 96%
  Population Pyknosed Nuclei (%): 18%
  Population Tubulin-Different-Phenotype (%): 55%
  Total Cell Count: 181
[12]
  Population Apoptotic (%): 25%
  Population Fragmented Nuclei (%): 7%
  Population Healthy Nuclei (%): 82%
  Population Membrane Permeable-Phenotype (%): 6%
  Population Mitochondria Different-Phenotype (%): 10%
  Population Mitotic Cells (%): 75%
  Population Pyknosed Nuclei (%): 10%
  Population Tubulin-Different-Phenotype (%): 13%
  Total Cell Count: 148

## Cl.O=C(c1ccc(Nc2nccc(-c3cc4ccccc4s3)n2)cc1)N1CCC(N2CCCC2)CC1
[1]
  Population Apoptotic (%): 31%
  Population Fragmented Nuclei (%): 8%
  Population Healthy Nuclei (%): 80%
  Population Hoechst High Intensity Objects (%): 1%
  Population Membrane Permeable-Phenotype (%): 18%
  Population Mitochondria Different-Phenotype (%): 11%
  Population Mitotic Cells (%): 68%
  Population Normal (%): 98%
  Population Pyknosed Nuclei (%): 11%
  Population Tubulin-Different-Phenotype (%): 18%
  Total Cell Count: 145
[2]
  Population Apoptotic (%): 0%
  Population Fragmented Nuclei (%): 20%
  Population Healthy Nuclei (%): 75%
  Population Hoechst High Intensity Objects (%): 25%
  Population Membrane Permeable-Phenotype (%): 13%
  Population Mitochondria Different-Phenotype (%): 19%
  Population Mitotic Cells (%): 100%
  Population Normal (%): 74%
  Population Pyknosed Nuclei (%): 4%
  Population Tubulin-Different-Phenotype (%): 19%
  Total Cell Count: 110
[3]
  Population Apoptotic (%): 68% and 85%
  Population Fragmented Nuclei (%): 15% and 25%
  Population Healthy Nuclei (%): 6%
  Population Hoechst High Intensity Objects (%): 5% and 7%
  Population Membrane Permeable-Phenotype (%): 46% and 76%
  Population Mitochondria Different-Phenotype (%): 92%
  Population Mitotic Cells (%): 31% and 14%
  Population Normal (%): 94% and 92%
  Population Pyknosed Nuclei (%): 77% and 66%
  Total Cell Count: 174 and 176
[4]
  Population Apoptotic (%): 93% and 70%
  Population Fragmented Nuclei (%): 35% and 26%
  Population Healthy Nuclei (%): 7% and 13%
  Population Membrane Permeable-Phenotype (%): 50% and 54%
  Population Mitochondria Different-Phenotype (%): 100% and 81%
  Population Normal (%): 78% and 93%
  Population Pyknosed Nuclei (%): 57% and 60%
  Population Tubulin-Different-Phenotype (%): 100% and 90%
  Total Cell Count: 73
[5]
  Population Apoptotic (%): 38%
  Population Fragmented Nuclei (%): 10%
  Population Healthy Nuclei (%): 81%
  Population Hoechst High Intensity Objects (%): 3%
  Population Membrane Permeable-Phenotype (%): 19%
  Population Mitochondria Different-Phenotype (%): 16%
  Population Mitotic Cells (%): 61%
  Population Normal (%): 96%
  Population Pyknosed Nuclei (%): 8%
  Population Tubulin-Different-Phenotype (%): 14%
  Total Cell Count: 148
[6]
  Population Apoptotic (%): 44%
  Population Fragmented Nuclei (%): 25%
  Population Healthy Nuclei (%): 68%
  Population Hoechst High Intensity Objects (%): 14%
  Population Membrane Permeable-Phenotype (%): 12%
  Population Mitochondria Different-Phenotype (%): 11%
  Population Mitotic Cells (%): 55%
  Population Normal (%): 85%
  Population Pyknosed Nuclei (%): 5%
  Population Tubulin-Different-Phenotype (%): 13%
  Total Cell Count: 97
[7]
  Population Apoptotic (%): 94% and 98%
  Population Fragmented Nuclei (%): 31% and 18%
  Population Healthy Nuclei (%): 4% and 9%
  Population Hoechst High Intensity Objects (%): 12% and 23%
  Population Membrane Permeable-Phenotype (%): 100%
  Population Mitochondria Different-Phenotype (%): 100% and 80%
  Population Mitotic Cells (%): 5% and 1%
  Population Normal (%): 87% and 76%
  Population Pyknosed Nuclei (%): 63% and 71%
  Population Tubulin-Different-Phenotype (%): 100%
  Total Cell Count: 171 and 213
[8]
  Population Apoptotic (%): 100%
  Population Fragmented Nuclei (%): 36% and 26%
  Population Healthy Nuclei (%): 16%
  Population Hoechst High Intensity Objects (%): 14% and 31%
  Population Mitotic Cells (%): 0%
  Population Normal (%): 85% and 68%
  Population Pyknosed Nuclei (%): 59% and 58%
  Population Tubulin-Different-Phenotype (%): 87%
  Total Cell Count: 192 and 76
[11]
  Population Apoptotic (%): 98%
  Population Fragmented Nuclei (%): 32%
  Population Healthy Nuclei (%): 6%
  Population Hoechst High Intensity Objects (%): 26%
  Population Membrane Permeable-Phenotype (%): 75%
  Population Mitochondria Different-Phenotype (%): 100%
  Population Mitotic Cells (%): 1%
  Population Normal (%): 73%
  Population Pyknosed Nuclei (%): 61%
  Population Tubulin-Different-Phenotype (%): 100%
  Total Cell Count: 154
[12]
  Population Apoptotic (%): 100%
  Population Fragmented Nuclei (%): 28%
  Population Healthy Nuclei (%): 50%
  Population Hoechst High Intensity Objects (%): 44%
  Population Membrane Permeable-Phenotype (%): 100%
  Population Mitotic Cells (%): 0%
  Population Normal (%): 55%
  Population Pyknosed Nuclei (%): 21%
  Total Cell Count: 77
